Screening results (PubChem)
bCat KO growth – beta-catenin-lacking colon tumor cell growth suppression; viability, % at 10 µM; actives 1.5% (n = 140,000); AID 818; HCT116 beta-catenin knockout viability, CellTiter-Glo, 60 h; hits give low values;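 active means viability at or under a set limit, the compound median less 4 SD, cut at about 6% in these data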;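 further: 0% = Hyamine 1622 control at 20 µM and 100% = untreated cell control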
PTEN del growth – growth suppressors of cells with PTEN tumor suppressor deletion | HCT116 PTEN-null viability, CellTiter-Glo, 60 h; hits give low values | AID 827 | actives 1.2% (n = 140,000) | viability, % at 10 µM;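 active means viability at or below a set limit, 4 SD under the median of all tested compounds, cut at about 3.7% in these data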;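 further: PTEN knockout HCT116 line with beta catenin targeted HCT116 as companion control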
HUVEC inhibit – human endothelial cell proliferation inhibition | HUVEC proliferation, CellTiter-Glo luminescence, 72 h; hits give low values | viability, % at 10 µM (by protocol) | actives 1.1% (n = 86,000);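 active means viability at or below 30%; inactive means viability above 30%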;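 further: 100% = median luminescence of DMSO-only cell control wells on each plate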
Fibroblast inh – blocks proliferation of human lung fibroblasts; LL 47 human lung fibroblast viability, ATP luminescence; hits give low values; viability, % at 10 µM; actives 1.1% (n = 85,000); AID 719;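 active means viability at or below 50% in the single dose screen; inactive means viability above 50%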;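 further: compound exposure lasted 72 h before the ATP readout; 100% = median luminescence of untreated cell-only wells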
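Test system: LL 47 human lung fibroblasts / Quantity: 1,150 cells in each well / Medium: IMEM growth medium with 15% fetal bovine serum / Incubation: 72 h compound exposure at 37 °C after overnight plating / Detection: CellTiter-Glo luminescence measuring cellular ATP / Read-out: % viability versus median cells-only luminescence / Benchmarks: cell-only wells, no compound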
H69AR inhibit – blocks growth of human H69AR lung tumor cells; H69AR lung tumor viability, ATP luminescence, 72 h; hits give low values; viability, % at 10 µM; actives 6% (n = 85,000); AID 598;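 active means viability at or below 40%; inactive means viability above 40%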;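 further: multidrug resistant small cell line overexpressing MRP-1 efflux transporter; 100% = mean luminescence of untreated control wells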
* marks the source's active call; other numbers are inactive results; . = no result given. Shown is part of a subset that was picked to be rich in hits.

SMILES	bCat KO growth	PTEN del growth	HUVEC inhibit	Fibroblast inh	H69AR inhibit
CN(C)CCCN1C(=O)c2oc3ccc(F)cc3c(=O)c2C1c1cccnc1 (stereo not given)	97	99	95	97	95
COc1cc(-c2nc3n(n2)C(c2cccc(OC)c2OC)C2=C(CCCC2=O)N3)cc(OC)c1OC (stereo not given)	73	85	76	92	82
Cc1ccc2c(c1)cc(CN(Cc1ccco1)C(=O)COc1ccccc1)c1nnnn12	79	73	84	102	38*
COC1=CC(=O)CC(C)C12Oc1c(Cl)c(OC)cc(OC)c1C2=O (stereo not given)	60	52	92	87	29*
COc1ccc(Cl)c(N2CCN(CCCNC(=O)Nc3ccc(C)cc3)CC2)c1	21	25	10*	93	90
CCOc1ccc(S(=O)(=O)Nc2ccc3c(c2)c2c(n3S(=O)(=O)c3ccc(OCC)cc3)CCCC2=O)cc1	88	89	.	.	.
CCOC(=O)N1CCN(c2c(F)cc3[nH]c(=S)[nH]c3c2Br)CC1	35	35	78	60	8.9*
C[C@](N)(Cc1ccc(O)c(O)c1)C(=O)O	6.1*	18	103	100	94
CC1Cc2ccccc2N1Cc1nc2cc(Cl)ccc2c(=O)[nH]1 (stereo not given)	67	71	74	82	25*
CC(C)(C)C(=O)NC1CCN(S(=O)(=O)c2cccc(C(F)(F)F)c2)CC1	87	92	96	101	96
c1ccc(-c2nc(NCc3ccco3)c3ccccc3n2)nc1	8	8	48	55	16*
c1ccc(-c2c(-c3ccccc3)n(Cc3ccco3)c3ncnc(NCCCn4ccnc4)c23)cc1	59	54	44	86	9.1*
O=[N+]([O-])c1c(NCCCO)cc(SCc2ccco2)c2nonc12	10	58	.	.	.
Cc1nc(C)c2c(=O)cc(-c3ccccc3)[nH]c2n1	27	30	57	61	31*
CSc1ccccc1NC(=O)Nc1ccc(Cl)cc1	29	20	47	84	35*
COC(=O)c1cnn(-c2nc(OC)cc(OC)n2)c1C	89	96	.	.	.
COc1ccc(/C=C2\CN(Cc3ccccc3)C/C(=C\c3ccc(OC)cc3OC)C2=O)c(OC)c1	4.8*	2.7*	.	.	.
COc1cccc(-c2nc(-c3ccccc3)no2)c1	73	74	97	93	66
CC(C)c1ccc2c(c1)C1(NN=C(c3ccccc3)S1)C(=O)N2 (stereo not given)	4.5*	9	3.4*	43*	18*
Cc1cc(-n2c(SCCC#N)nnc2-c2cccnc2)ccc1Cl	100	92	95	104	65
COc1cc(Cl)cc2c1Sc1ccccc1/C2=C/CCN(C)C	2.2*	4	4.1*	96	2.7*
CN(c1ccc(C(=O)N2CCN(Cc3ccc4c(c3)OCO4)CC2)cc1)S(=O)(=O)c1ccccc1	33	30	86	94	96
COC(=O)CSc1ccccc1C(=O)OC	124	103	90	92	94
C/C(=C\C(=O)O)C12CC3CC(CC(C3)C1)C2	100	100	100	106	106
CCOC(=O)Cn1c2ccccc2c2nc3ccccc3nc21	21	44	107	96	6.1*
SMILES	bCat KO growth	PTEN del growth	HUVEC inhibit	Fibroblast inh	H69AR inhibit
Cc1ccc(C)c(S(=O)(=O)C(C#N)c2nc3ccccc3nc2N2CC(C)OC(C)C2)c1 (stereo not given)	74	78	70	86	39*
Cc1cccc(NC2=C/C(=N/S(=O)(=O)c3cccs3)c3ccccc3C2=O)c1	79	76	.	.	.
Nc1c(S(=O)(=O)c2ccccc2)c2nc3ccccc3nc2n1/N=C/c1cccc(O)c1	9	3.6*	6.9*	100	1.4*
Cc1nn(CC(=O)Nc2ccc(Cl)cn2)c(C)c1Br	89	96	.	.	.
COc1ccc(C(=O)Nc2nc3c(s2)Cc2cc(OC)ccc2-3)cc1	95	78	91	97	85
N#Cc1ccc(OCC(=O)OCC(=O)Nc2cc(C(F)(F)F)ccc2N2CCOCC2)cc1	91	90	.	.	.
CC(C)(C)n1[nH]c2c3c(ccc2c1=O)C(=O)c1ccccc1C3=O	7	8	3.3*	59	60
CCc1nnc(NC(=O)c2ccc3c(c2)C(=O)N(C(C)(C)C)C3=O)s1	99	97	87	101	39*
CC12CC(c3ccccc3O1)C(C(=O)NCc1ccccc1)C(=O)N2 (stereo not given)	83	92	99	100	95
O=C(C1CC1)N1CCC(c2nc(-c3ccc(S(=O)(=O)N4CCCC4)cc3)no2)CC1	97	72	98	109	93
N#C/C(=C(\O)Cc1ccccc1)c1nc2ccccc2[nH]1	7	7	72	95	15*
C=C(C)COc1ccc(-c2[nH]ncc2-c2ccc(Br)cc2)c(O)c1	1.8*	2.2*	.	.	.
Cc1ccccc1OCC(=O)N/N=C/c1cccn1C	81	88	96	94	90
O=c1[nH]c2cc3c(cc2cc1CN(CCO)S(=O)(=O)c1ccccc1Cl)OCCO3	61	88	94	93	63
Cc1cccc(OCC(=O)NC(=S)Nc2ccc(S(=O)(=O)NC3CCCCC3)cc2)c1	92	88	.	.	.
O=S(=O)(NCCc1ccccn1)c1ccc(F)c(F)c1	91	102	105	104	99
COc1ccc(-c2noc(-c3ccccc3C(=O)Nc3cccnc3)n2)cc1	86	80	87	95	76
CC(=O)c1cccc(NC(=O)COC(=O)COc2c(Cl)cc(Cl)c3ccc(C)nc23)c1	79	72	.	.	.
O=C(NN1C(=O)C2C3C=CC(C3)[C@H]2C1=O)c1cccnc1 (stereo not given in full)	96	99	.	.	.
CCc1c(C)nc(Nc2nc(C)c3cc(OC)ccc3n2)[nH]c1=O	48	53	84	89	28*
O=C(Nc1ccc(Cl)cn1)c1cc2ccccc2o1	86	92	93	87	87
Cc1ccc(-c2nnc3n2N=C(c2ccc(Br)cc2)CS3)cc1	90	91	60	70	6.1*
Cc1cc(C)nc(SCC(=O)N/N=C\C(Br)=C\c2ccccc2)n1	62	66	.	.	.
Cc1ccc(Nc2cc(C)nc(NCc3ccccc3)n2)cc1	1.0*	1.0*	.	.	.
COC(=O)Cn1c(=NC(=O)C2COc3ccccc3O2)sc2cc(S(N)(=O)=O)ccc21 (stereo not given)	83	96	.	.	.
SMILES	bCat KO growth	PTEN del growth	HUVEC inhibit	Fibroblast inh	H69AR inhibit
COc1cc(N2CCCC2)c(OC)cc1/C=C(/C#N)c1cccc(F)c1	72	68	95	88	25*
CCOC(=O)C(=O)c1cn(C2OCC(OC(C)=O)C(OC(C)=O)C2OC(C)=O)c2ccccc12 (stereo not given)	106	99	.	.	.
CCOc1cccc(CNc2ccc(O)cc2)c1OCc1ccc(Cl)cc1	0.8*	1.9*	.	.	.
COc1ccc(N(C)S(=O)(=O)c2cccc3cccnc23)c(OC)c1	22	25	59	75	17*
Cc1nc(-c2ccccc2)nc2[nH]c(-c3ccccc3)cc(=O)c12	91	87	55	96	15*
COC(=O)CCSc1cc(NCCOC(C)=O)c([N+](=O)[O-])c2nonc12	96	96	.	.	.
